# Measured values published in ChEMBL document CHEMBL1136006, “New PET imaging agent for the serotonin transporter: [(18)F]ACF (2-[(2-amino-4-chloro-5-fluorophenyl)thio]-N,N-dimethyl-benzenmethanamine)” (J Med Chem, 2002).
# Columns and labels:
# Rattus norvegicus [1] = test: Effect of pretreatment with (+)-McN5652 with a dose of 2 mg/kg (i.v.) on specific binding of [18F]ACF in rat brain hippocampus; assay type: ADME, organism-based; design: dose 2 mg/kg, route intravenous; settings: in vivo, iv
# How it was run: (§1)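 Rats pretreated iv with drug (2 mg/kg) or saline 5 min before iv [18F]ACF (50 μCi). Sacrificed 1 h after tracer. Brain regions were dissected, weighed and counted, and % dose/g was calculated against a diluted initial dose. Drug-treated rats were compared with saline controls by ANOVA/Dunnett's test (p<0.05). Three rats per point, average ± SD.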
# Rattus norvegicus [2] = test: Effect of pretreatment with methylphenidate with a dose of 2 mg/kg (i.v.) on specific binding of [18F]ACF in rat brain cerebellum; dose/g; assay type: ADME, organism-based; design: dose 2 mg/kg, route intravenous; settings: in vivo, iv; how it was run: as §1
# Rattus norvegicus [3] = test: Effect of pretreatment with methylphenidate with a dose of 2 mg/kg (i.v.) on specific binding of [18F]ACF in rat brain hippocampus; assay type: ADME, organism-based; design: dose 2 mg/kg, route intravenous; settings: in vivo, iv; how it was run: as §1
# Rattus norvegicus [4] = test: Effect of pretreatment with methylphenidate with a dose of 2 mg/kg (i.v.) on specific binding of [18F]ACF in rat brain hypothalamus; assay type: ADME, organism-based; design: dose 2 mg/kg, route intravenous; settings: in vivo, iv; how it was run: as §1
# Rattus norvegicus [5] = test: Effect of pretreatment with nisoxatine with a dose of 2 mg/kg (i.v.) on specific binding of [18F]ACF in rat brain hypothalamus; assay type: ADME, organism-based; design: dose 2 mg/kg, route intravenous; settings: in vivo, iv; how it was run: as §1
# Rattus norvegicus [6] = test: Effect of pretreatment with nisoxatine with a dose of 2 mg/kg (i.v.) on specific binding of [18F]ACF in rat brain remainder; assay type: ADME, organism-based; design: dose 2 mg/kg, route intravenous; settings: in vivo, iv; how it was run: as §1
# Rattus norvegicus [7] = organism: Rattus norvegicus; test: Regional brain distribution of [18F]-ACF radiolabeled compound in rat hypothalamus after 120 min; assay type: ADME, organism-based; settings: in vivo, 2 h
# How it was run: (§2)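 Rats (three per group) under ether anesthesia got 30 μCi tracer in 0.2 mL saline into the femoral vein and were killed by cardiac excision at the stated time. Cortex, striatum, hippocampus, cerebellum, hypothalamus and the rest of brain were dissected, weighed and gamma counted. %dose/g was taken against counts of a diluted initial dose. Regional ratios are each region's %dose/g over cerebellum's. Mean ± SD.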
# Rattus norvegicus [8] = organism: Rattus norvegicus; test: Regional brain distribution of [18F]ACF radiolabeled compound in rat remainder (rest of brain) after 2 min; assay type: ADME, organism-based; settings: in vivo; how it was run: as §2
# Rattus norvegicus [9] = organism: Rattus norvegicus; test: Regional brain distribution of [18F]-ACF radiolabeled compound in rat remainder (rest of brain) after 30 min; assay type: ADME, organism-based; settings: in vivo, 0.5 h; how it was run: as §2
# Rattus norvegicus [10] = organism: Rattus norvegicus; test: Regional brain distribution of [18F]ACF radiolabeled compound in rat striatum after 60 min; assay type: ADME, organism-based; settings: in vivo, 1 h
# How it was run: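 Rats, three per group, under ether anaesthesia, given 30 μCi no-carrier-added tracer in 0.2 mL saline into the femoral vein. They were killed at the stated time by cardiac excision under ether. Striatum and other brain regions were dissected, weighed and counted. %dose/g was calculated against counts of 1% of the injected dose, as mean ± SD of three rats.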
# Rattus norvegicus [11] = organism: Rattus norvegicus; test: Organ distribution of [18F]ACF radiolabeled compound in rat liver after 240 min; assay type: ADME, organism-based; settings: in vivo, 4 h
# How it was run: (§3)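 Rats, three per time point, under ether anesthesia; 30 μCi tracer in 0.2 mL saline injected into femoral vein. Sacrificed by cardiac excision under ether at 2, 30, 60, 120 or 240 min. Organs removed, weighed and counted; % dose/organ calculated against counts of 1% of initial dose counted at the same time. Average of three rats ± SD.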
# Rattus norvegicus [12] = organism: Rattus norvegicus; test: Organ distribution of [18F]ACF radiolabeled compound in rat liver after 2 min; assay type: ADME, organism-based; settings: in vivo; how it was run: as §3
# Rattus norvegicus [13] = organism: Rattus norvegicus; test: Organ distribution of [18F]-ACF radiolabeled compound in rat liver after 30 min; assay type: ADME, organism-based; settings: in vivo, 0.5 h
# How it was run: (§4)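 Under ether anesthesia, 30 μCi no-carrier-added tracer in 0.2 mL saline injected into the femoral vein. Rats killed by cardiac excision at the stated time. Organs were removed, weighed and counted; % dose/organ was calculated against counts of a 1% initial-dose standard. Three rats per time, average ± SD.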
# Rattus norvegicus [14] = organism: Rattus norvegicus; test: Organ distribution of [18F]ACF radiolabeled compound in rat lung after 120 min; assay type: ADME, organism-based; settings: in vivo, 2 h; how it was run: as §3
# Rattus norvegicus [15] = organism: Rattus norvegicus; test: Organ distribution of [18F]-ACF radiolabeled compound in rat lung after 30 min; assay type: ADME, organism-based; settings: in vivo, 0.5 h; how it was run: as §4
# Rattus norvegicus [16] = organism: Rattus norvegicus; test: Organ distribution of [18F]-ACF radiolabeled compound in rat lung after 60 min; assay type: ADME, organism-based; settings: in vivo, 1 h; how it was run: as §4
# Rattus norvegicus [17] = organism: Rattus norvegicus; test: Organ distribution of [18F]-ACF radiolabeled compound in rat skin after 240 min; assay type: ADME, organism-based; settings: in vivo, 4 h; how it was run: as §4
# Rattus norvegicus [18] = organism: Rattus norvegicus; test: Regional brain distribution of [18F]-ACF radiolabeled compound in rat cortex after 240 min; assay type: ADME, organism-based; settings: in vivo, 4 h; how it was run: as §2
# Rattus norvegicus [19] = test: Effect of pretreatment with nisoxatine with a dose of 2 mg/kg (i.v.) on specific binding of [18F]ACF in rat brain striatum; assay type: ADME, organism-based; design: dose 2 mg/kg, route intravenous; settings: in vivo, iv; how it was run: as §1
# Rattus norvegicus [20] = organism: Rattus norvegicus; test: Organ distribution of [18F]-ACF radiolabeled compound in rat bone after 240 min; assay type: ADME, organism-based, Bone element; settings: in vivo, 4 h; how it was run: as §4
# Rattus norvegicus [21] = organism: Rattus norvegicus; test: Regional brain distribution of [18F]ACF radiolabeled compound in rat hippocampus after 240 min; assay type: ADME, organism-based; settings: in vivo, 4 h; how it was run: as §2
# Rattus norvegicus [22] = organism: Rattus norvegicus; test: Organ distribution of [18F]ACF radiolabeled compound in rat brain after 2 min; assay type: ADME, organism-based; settings: in vivo; how it was run: as §3
# Rattus norvegicus [23] = test: Ratio of effect of pretreatment with methylphenidate with a dose of 2 mg/kg (i.v.) on specific binding of [18F]ACF in rat brain hippocampus to that of cerebellum; assay type: ADME, organism-based; design: dose 2 mg/kg, route intravenous; settings: in vivo, iv
# How it was run: (§5)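 Rats (three per point) pretreated iv with competing drug at 2 mg/kg or saline (control) 5 min before iv [18F]ACF (50 μCi). At 1 h post tracer, brain regions (cortex, striatum, hippocampus, cerebellum, hypothalamus, remainder) dissected, weighed, counted as % dose/g and expressed as ratio to cerebellum. Average ± SD; ANOVA with Dunnett's test vs saline controls, p < 0.05.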
# Rattus norvegicus [24] = test: Ratio of effect of pretreatment with methylphenidate with a dose of 2 mg/kg (i.v.) on specific binding of [18F]-ACF in rat brain remainder to that of cerebellum; assay type: ADME, organism-based; design: dose 2 mg/kg, route intravenous; settings: in vivo, iv; how it was run: as §5
# Rattus norvegicus [25] = test: Ratio of effect of pretreatment with nisoxatine with a dose of 2 mg/kg (i.v.) on specific binding of [18F]ACF in rat brain cerebellum to that of cerebellum; assay type: ADME, organism-based; design: dose 2 mg/kg, route intravenous; settings: in vivo, iv; how it was run: as §5
# Rattus norvegicus [26] = organism: Rattus norvegicus; test: Ratio of regional brain distribution of [18F]ACF radiolabeled compound in rat cerebellum to that of cerebellum after 30 min; assay type: ADME, organism-based; settings: in vivo, 0.5 h; how it was run: as §2
# Rattus norvegicus [27] = organism: Rattus norvegicus; test: Ratio of regional brain distribution of [18F]-ACF radiolabeled compound in rat cerebellum to that of cerebellum after 60 min; assay type: ADME, organism-based; settings: in vivo, 1 h
# How it was run: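 Rats, three per time point, given 30 μCi tracer in 0.2 mL saline into femoral vein under ether anesthesia; killed at 2, 30, 60, 120 or 240 min. Cortex, striatum, hippocampus, cerebellum, hypothalamus and rest of brain dissected, weighed, counted; % dose/g against diluted initial dose, then each region divided by cerebellum. Average of three rats ± SD.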
# Rattus norvegicus [28] = organism: Rattus norvegicus; test: Ratio of regional brain distribution of [18F]ACF radiolabeled compound in rat cortex to that of cerebellum after 30 min; assay type: ADME, organism-based; settings: in vivo, 0.5 h; how it was run: as §2
# Rattus norvegicus [29] = test: Ratio of effect of pretreatment with nisoxatine with a dose of 2 mg/kg (i.v.) on specific binding of [18F]ACF in rat brain remainder to that of cerebellum; assay type: ADME, organism-based; design: dose 2 mg/kg, route intravenous; settings: in vivo, iv; how it was run: as §5
# Rattus norvegicus [30] = organism: Rattus norvegicus; test: Ratio of regional brain distribution of [18F]-ACF radiolabeled compound in rat hypothalamus to that of cerebellum after 60 min; assay type: ADME, organism-based; settings: in vivo, 1 h; how it was run: as §2
# Rattus norvegicus [31] = organism: Rattus norvegicus; test: Ratio of regional brain distribution of [18F]ACF radiolabeled compound in rat striatum to that of cerebellum after 2 min; assay type: ADME, organism-based; settings: in vivo; how it was run: as §2
# Rattus norvegicus [32] = test: Ratio of effect of pretreatment with (+)-McN5652 with a dose of 2 mg/kg (i.v.) on specific binding of [18F]ACF in rat brain remainder to that of cerebellum; assay type: ADME, organism-based; design: dose 2 mg/kg, route intravenous; settings: in vivo, iv; how it was run: as §5
# Rattus norvegicus [33] = organism: Rattus norvegicus; test: Organ distribution of [18F]ACF radiolabeled compound in rat blood after 60 min; assay type: ADME, organism-based; settings: in vivo, 1 h; how it was run: as §3
structure (smiles),measurement,setting,value
CN(C)Cc1ccccc1Sc1cc(F)c(Cl)cc1N,Dose/g,Rattus norvegicus [1],0.34%
same,Dose/g,Rattus norvegicus [2],0.17%
same,Dose/g,Rattus norvegicus [3],0.43%
same,Dose/g,Rattus norvegicus [4],0.52%
same,Dose/g,Rattus norvegicus [5],0.55%
same,Dose/g,Rattus norvegicus [6],0.41%
same,Dose/g,Rattus norvegicus [7],0.17%
same,Dose/g,Rattus norvegicus [8],1.69%
same,Dose/g,Rattus norvegicus [9],0.67%
same,Dose/g,Rattus norvegicus [10],0.45%
same,Dose/g,Rattus norvegicus [11],3.55 % dose/organ
same,Dose/g,Rattus norvegicus [12],9.41 % dose/organ
same,Dose/g,Rattus norvegicus [13],15.2 % dose/organ
same,Dose/g,Rattus norvegicus [14],0.32 % dose/organ
same,Dose/g,Rattus norvegicus [15],1.76 % dose/organ
same,Dose/g,Rattus norvegicus [16],0.73 % dose/organ
same,Dose/g,Rattus norvegicus [17],1.53 % dose/organ
same,Dose/g,Rattus norvegicus [18],0.03%
same,Dose/g,Rattus norvegicus [19],0.47%
same,Dose/g,Rattus norvegicus [20],0.27 % dose/organ
same,Dose/g,Rattus norvegicus [21],0.04%
same,Dose/g,Rattus norvegicus [22],3.27 % dose/organ
same,Ratio,Rattus norvegicus [23],2.5
same,Ratio,Rattus norvegicus [24],2.23
same,Ratio,Rattus norvegicus [25],1
same,Ratio,Rattus norvegicus [26],1
same,Ratio,Rattus norvegicus [27],1
same,Ratio,Rattus norvegicus [28],1.69
same,Ratio,Rattus norvegicus [29],2.17
same,Ratio,Rattus norvegicus [30],3.53
same,Ratio,Rattus norvegicus [31],1.41
same,Ratio,Rattus norvegicus [32],1.37
same,Dose/g,Rattus norvegicus [33],4.65%
